ChEMBL document CHEMBL1134584 (J Med Chem, 2001)
Each block holds one compound with its values, some of them ahead of it.

How the values were obtained:
[1] = molecular target: Somatostatin receptor type 5 (Homo sapiens, UniProt P35346); assay: Inhibition of [125 I -Tyr]SRIF-14 binding to membranes isolated from CHO-K1 cells expressing cloned human SRIF receptor (sst-5) subtype; format: cell membranes
[2] = molecular target: Somatostatin receptor type 1 (Homo sapiens, UniProt P30872); assay: Inhibition of [125 I -Tyr]SRIF-14 binding to membranes isolated from CHO-K1 cells expressing cloned human SRIF receptor (sst-1) subtype; format: cell membranes
[3] = molecular target: Somatostatin receptor type 4 (Homo sapiens, UniProt P31391); assay: Inhibition of [125 I -Tyr]SRIF-14 binding to membranes isolated from CHO-K1 cells expressing cloned human SRIF receptor (sst-4) subtype; format: cell membranes
[4] = molecular target: T1, Somatostatin receptor type 2 (Homo sapiens, UniProt P30874); assay: Inhibition of [125 I -Tyr]SRIF-14 binding to membranes isolated from CHO-K1 cells expressing cloned human SRIF receptor (sst-2) subtype; format: cell membranes
[5] = molecular target: T2, Somatostatin receptor type 3 (Homo sapiens, UniProt P32745); assay: Inhibition of [125 I -Tyr]SRIF-14 binding to membranes isolated from CHO-K1 cells expressing cloned human SRIF receptor (sst-3) subtype; format: cell membranes
[6] = molecular target: T2, Somatostatin receptor type 3; assay: Inhibitory concentration required to inhibit SRIF-14 induced reduction of cAMP in CHO-K1 cells expressing the human sst3 receptor.; format: functional, cell-based
[7] = molecular target: T1, Somatostatin receptor type 2; assay: Inhibition of [125 I -Tyr]SRIF-14 binding to membranes isolated from CHO-K1 cells expressing each of the cloned human SRIF receptor (sst-2) subtypes; format: cell membranes
Summary of the method: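 Stable CHO-K1 clones transfected with human receptor cDNA in pCMV5. Membranes prepared from these cells, 10-20 µg protein/well, incubated with 0.05-0.1 nM [125I-Tyr11]SRIF-14 in 50 mM HEPES pH 7.4, 0.2% BSA, 5 mM MgCl2 plus protease inhibitors, 50-90 min at 37 °C depending on subtype. GF/C filtration, then counting. Nonspecific binding defined with 0.1 µM SRIF-14. Ki obtained by nonlinear regression.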

Somatostatin receptor type 5, sequence (P35346 whole entry): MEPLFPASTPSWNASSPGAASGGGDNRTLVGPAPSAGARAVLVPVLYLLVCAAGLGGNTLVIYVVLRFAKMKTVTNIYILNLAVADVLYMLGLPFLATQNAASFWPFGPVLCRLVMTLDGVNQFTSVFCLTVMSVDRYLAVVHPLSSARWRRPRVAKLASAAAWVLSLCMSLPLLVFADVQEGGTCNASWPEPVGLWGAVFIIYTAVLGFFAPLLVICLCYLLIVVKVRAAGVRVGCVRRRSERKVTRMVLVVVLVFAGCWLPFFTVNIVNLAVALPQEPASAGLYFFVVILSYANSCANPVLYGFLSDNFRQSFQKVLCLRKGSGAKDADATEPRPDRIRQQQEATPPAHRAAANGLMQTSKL
T2 sequence (P32745 whole entry): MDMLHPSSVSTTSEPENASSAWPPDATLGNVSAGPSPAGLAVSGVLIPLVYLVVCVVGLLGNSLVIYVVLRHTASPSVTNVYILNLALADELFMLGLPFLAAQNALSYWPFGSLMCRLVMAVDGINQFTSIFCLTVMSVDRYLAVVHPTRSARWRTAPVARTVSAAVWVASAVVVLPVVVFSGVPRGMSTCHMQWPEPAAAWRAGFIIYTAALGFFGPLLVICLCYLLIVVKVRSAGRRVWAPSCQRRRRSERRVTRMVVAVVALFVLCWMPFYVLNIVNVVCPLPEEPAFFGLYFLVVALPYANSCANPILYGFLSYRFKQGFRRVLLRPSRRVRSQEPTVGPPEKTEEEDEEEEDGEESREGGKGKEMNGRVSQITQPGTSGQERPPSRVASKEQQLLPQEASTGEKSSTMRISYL
Somatostatin receptor type 4, sequence (P31391 whole entry): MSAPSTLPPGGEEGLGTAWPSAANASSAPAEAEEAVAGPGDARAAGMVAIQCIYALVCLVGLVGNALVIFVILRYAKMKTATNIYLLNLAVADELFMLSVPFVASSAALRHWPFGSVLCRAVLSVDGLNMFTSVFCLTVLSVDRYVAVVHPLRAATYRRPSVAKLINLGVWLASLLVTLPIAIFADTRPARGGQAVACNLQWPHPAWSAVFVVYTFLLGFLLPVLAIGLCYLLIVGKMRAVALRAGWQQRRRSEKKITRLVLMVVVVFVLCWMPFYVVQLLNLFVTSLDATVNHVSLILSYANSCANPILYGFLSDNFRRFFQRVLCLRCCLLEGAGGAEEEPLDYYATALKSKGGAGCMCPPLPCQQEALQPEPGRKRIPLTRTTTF
Somatostatin receptor type 1, sequence (P30872 whole entry): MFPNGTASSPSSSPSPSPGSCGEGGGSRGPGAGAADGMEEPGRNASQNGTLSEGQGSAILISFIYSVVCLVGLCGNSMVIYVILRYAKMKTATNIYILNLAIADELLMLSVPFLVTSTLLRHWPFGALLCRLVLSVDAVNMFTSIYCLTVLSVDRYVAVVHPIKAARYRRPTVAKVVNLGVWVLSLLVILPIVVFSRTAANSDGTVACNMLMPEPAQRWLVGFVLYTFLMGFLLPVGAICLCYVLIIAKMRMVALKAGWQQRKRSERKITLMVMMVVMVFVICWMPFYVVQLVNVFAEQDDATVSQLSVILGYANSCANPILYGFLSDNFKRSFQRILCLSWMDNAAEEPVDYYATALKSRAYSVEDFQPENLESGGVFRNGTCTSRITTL
T1 sequence (P30874 whole entry): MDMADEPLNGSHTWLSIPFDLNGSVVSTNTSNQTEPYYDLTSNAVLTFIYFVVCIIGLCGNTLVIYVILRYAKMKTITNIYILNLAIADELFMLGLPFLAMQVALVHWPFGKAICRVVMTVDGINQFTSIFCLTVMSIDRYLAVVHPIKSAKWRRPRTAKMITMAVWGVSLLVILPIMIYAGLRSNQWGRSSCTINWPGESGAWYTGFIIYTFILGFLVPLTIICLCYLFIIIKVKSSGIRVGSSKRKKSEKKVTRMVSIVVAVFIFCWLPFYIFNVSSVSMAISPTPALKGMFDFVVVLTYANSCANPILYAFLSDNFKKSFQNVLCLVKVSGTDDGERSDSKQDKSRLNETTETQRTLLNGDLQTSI

SMILES: c1ccc(-c2c[nH]c(C3Cc4c([nH]c5ccccc45)C(C4CCCCC4)N3)n2)cc1 (centres undefined)
Ki [1]: > 10000 nM
Ki [2]: 1800 nM
Ki [3]: > 10000 nM
Ki [4]: > 10000 nM

SMILES: CCCCC1(CCCC)N[C@@H](c2nc(-c3ccccc3)cs2)Cc2c1[nH]c1ccccc21
Ki [5]: 3800 nM

SMILES: c1ccc(-c2c[nH]c([C@@H]3Cc4c([nH]c5ccccc45)C4(N3)C3CC5CC(C3)CC4C5)n2)cc1 (some centres undefined)
Ki [5]: 84 nM

SMILES: CCCCC1(CCCC)N[C@H](c2nc(-c3ccccc3)c[nH]2)Cc2c1[nH]c1ccccc21 [listing 1 of 2 here]
Ki [1]: 3700 nM
Ki [2]: > 10000 nM
Ki [5]: 3.4 nM
Ki [3]: 9800 nM
Ki [4]: > 10000 nM
IC50 [6]: 6.8 nM

SMILES: CCCCC1(CCCC)N[C@H](c2nc(-c3ccccc3)c[nH]2)Cc2c1[nH]c1ccccc21 [listing 2 of 2 here]
Ki [5]: 0.79 nM

SMILES: CCCCC1(CCCC)N[C@@H](c2nc(-c3ccccc3)c[nH]2)Cc2c1[nH]c1ccccc21
Ki [1]: 2200 nM
Ki [2]: 3700 nM
Ki [5]: 0.64 nM
Ki [3]: 7100 nM
Ki [4]: > 10000 nM
IC50 [6]: 2.7 nM

SMILES: CCCCC1(CCCC)N[C@H](c2nc(-c3ccccc3)c(-c3ccccc3)[nH]2)Cc2c1[nH]c1ccccc21
Ki [5]: 5500 nM

SMILES: c1ccc(-c2c[nH]c([C@@H]3Cc4c([nH]c5ccccc45)C(c4ccncc4)N3)n2)cc1 (some centres undefined)
Ki [5]: 320 nM

SMILES: O=[N+]([O-])c1ccccc1C1N[C@H](c2nc(-c3ccccc3)c[nH]2)Cc2c1[nH]c1ccccc21 (some centres undefined)
Ki [5]: 200 nM

SMILES: c1ccc(-c2c[nH]c(-c3cc4c([nH]c5ccccc54)c(C4CCCCC4)n3)n2)cc1
Ki [5]: 750 nM

SMILES: CCCCC1(CCCC)N[C@@H](c2nc(-c3ccccc3)c[nH]2)Cc2c1sc1ccccc21
Ki [5]: 430 nM

SMILES: C[C@@H](c1c[nH]c2ccccc12)[C@@H](NC(=O)N1CCC(n2c(=O)[nH]c3ccccc32)CC1)C(=O)N[C@@H](CCCCN)C(=O)OC(C)(C)C
Ki [7]: 0.01 nM

Further compounds by falling Ki [5], results first:

Ki [5]: 71 nM
SMILES: CC(=O)N1CCC2(CC1)N[C@@H](c1nc(-c3ccccc3)c[nH]1)Cc1c2[nH]c2ccccc12

Ki [5]: 60 nM
SMILES: COc1ccc(C2N[C@H](c3nc(-c4ccccc4)c[nH]3)Cc3c2[nH]c2ccccc32)cc1 (some centres undefined)

Ki [5]: 33 nM
SMILES: CN(C)c1ccc(C2N[C@H](c3nc(-c4ccccc4)c[nH]3)Cc3c2[nH]c2ccccc32)cc1 (some centres undefined)

Ki [5]: 28 nM
SMILES: CCCCCCC1(CCCCCC)N[C@H](c2nc(-c3ccccc3)c[nH]2)Cc2c1[nH]c1ccccc21

Ki [5]: 17 nM
SMILES: CCCCC1(CCCC)NC(c2nc(-c3ccccc3)c[nH]2)Cc2c1[nH]c1ccc(OCc3ccccc3)cc21 (centres undefined)

Ki [5]: 13 nM
SMILES: c1ccc(-c2c[nH]c([C@@H]3Cc4c([nH]c5ccccc45)C4(Cc5ccccc5C4)N3)n2)cc1

Ki [5]: 11 nM
SMILES: CCC1(CC)N[C@H](c2nc(-c3ccccc3)c[nH]2)Cc2c1[nH]c1ccccc21

Ki [5]: 11 nM
SMILES: CCCCCC1N[C@H](c2nc(-c3ccccc3)c[nH]2)Cc2c1[nH]c1ccccc21 (some centres undefined)

Ki [5]: 6.9 nM
IC50 [6]: 450 nM
SMILES: CCCCCC1(CCCCC)NC(c2nc(-c3ccccc3)c[nH]2)Cc2c1[nH]c1ccc(C)cc21 (centres undefined)

Ki [5]: 3.4 nM
IC50 [6]: 43 nM
SMILES: CCCCC1(CCCC)NC(c2nc(-c3ccccc3)c[nH]2)Cc2c1[nH]c1ccc(Cl)cc21 (centres undefined)

Ki [1]: > 10000 nM
Ki [2]: > 10000 nM
Ki [5]: 0.92 nM
Ki [3]: > 10000 nM
Ki [4]: > 10000 nM
IC50 [6]: 0.84 nM
SMILES: CCCCCC1(CCCCC)N[C@H](c2nc(-c3ccccc3)c[nH]2)Cc2c1[nH]c1ccccc21

Ki [1]: > 10000 nM
Ki [2]: 4400 nM
Ki [5]: 0.9 nM
Ki [3]: > 10000 nM
Ki [4]: > 10000 nM
IC50 [6]: 5.4 nM
SMILES: CC1(C2CCCCC2)N[C@H](c2nc(-c3ccccc3)c[nH]2)Cc2c1[nH]c1ccccc21 (some centres undefined)
